In ChEMBL document CHEMBL1641489, “Syntheses, structures and antibiotic activities of LpxC inhibitors based on the diacetylene scaffold” (Bioorg Med Chem, 2011):
In brackets after ≈: the same amount, converted by molar mass.

Assays:
Pseudomonas aeruginosa = assay: Antibacterial activity against Pseudomonas aeruginosa PAO1 by NCCLS assay; format: functional
Summary of the method: (§1)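 Broth microdilution MIC per NCCLS protocol, adapted to 96-well format in LB medium containing 5% DMSO; MIC taken as lowest concentration inhibiting bacterial growth.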

Escherichia coli [1] = assay: Antibacterial activity against Escherichia coli W3110RL replaced with Rhizobium leguminosarum lpxC gene by NCCLS assay; format: functional
Summary of the method: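 MIC by the NCCLS protocol in LB medium with 5% DMSO. Strain: E. coli with native lpxC replaced by the R. leguminosarum gene.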

Escherichia coli [2] = assay: Antibacterial activity against Escherichia coli W3110 by NCCLS assay; format: functional; summary of the method: as §1
Escherichia coli [3] = assay: Antibacterial activity against Escherichia coli W3110PA replaced with Pseudomonas aeruginosa lpxC gene by NCCLS assay; format: functional
Summary of the method: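 MIC by the NCCLS protocol in LB medium with 5% DMSO. Strain: W3110 with chromosomal lpxC swapped for P. aeruginosa lpxC. The swap was made by λ-red recombination in DY330 and moved into W3110 by P1vir transduction, selecting on LB/agar with 15 μg/mL L-161,240 and 10 mM sodium citrate.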

[4] = target: T1, UDP-3-O-acyl-N-acetylglucosamine deacetylase (Escherichia coli K-12, UniProt P0A725); assay: Inhibition of Escherichia coli LpxC
T1 sequence (P0A725 whole entry): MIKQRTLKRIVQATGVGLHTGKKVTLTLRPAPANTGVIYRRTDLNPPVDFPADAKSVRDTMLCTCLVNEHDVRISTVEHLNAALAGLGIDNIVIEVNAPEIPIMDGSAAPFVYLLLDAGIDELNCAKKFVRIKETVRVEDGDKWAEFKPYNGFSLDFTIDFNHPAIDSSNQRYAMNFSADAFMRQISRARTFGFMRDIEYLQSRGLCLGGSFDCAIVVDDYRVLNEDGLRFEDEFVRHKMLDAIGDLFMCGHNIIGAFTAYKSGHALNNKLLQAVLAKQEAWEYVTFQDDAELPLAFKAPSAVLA

Row | SMILES | MIC (Pseudomonas aeruginosa) [µg/mL] | MIC (Escherichia coli [1]) [µg/mL] | MIC (Escherichia coli [2]) [µg/mL] | MIC (Escherichia coli [3]) [µg/mL] | Ki ([4]; read-out: Ki) [nM] | Ki ([4]; read-out: Ki(app)) [nM]
1 | C[C@@H](O)[C@H](NC(=O)c1ccc(C#Cc2ccc(CN3CCOCC3)cc2)cc1)C(=O)NO | 1.6 (≈ 3.66 µM) | 125 (≈ 286 µM) | 0.2 (≈ 0.457 µM) | 1.3 (≈ 2.97 µM) | – | –
2 | C[C@@H](O)[C@@H](NC(=O)c1ccc(C#CC#Cc2ccc(N)cc2)cc1)C(=O)NO | > 25 | > 25 | 6.3 (≈ 16.7 µM) | > 25 | – | –
3 | C[C@@H](O)[C@H](NC(=O)c1ccc(C#CC#Cc2ccc(N)cc2)cc1)C(=O)NO | 0.5 (≈ 1.32 µM) | 3.9 (≈ 10.3 µM) | 0.03 (≈ 0.0795 µM) | 0.5 (≈ 1.32 µM) | – | –
4 | C[C@H](O)[C@@H](NC(=O)c1ccc(C#CC#Cc2ccc(N)cc2)cc1)C(=O)NO | > 25 | > 25 | 3.1 (≈ 8.21 µM) | > 25 | – | –
5 | C[C@H](O)[C@H](NC(=O)c1ccc(C#CC#Cc2ccc(N)cc2)cc1)C(=O)NO | 0.9 (≈ 2.38 µM) | 12.5 (≈ 33.1 µM) | 0.07 (≈ 0.185 µM) | 0.8 (≈ 2.12 µM) | – | –
6 | C[C@@H](O)[C@H](NC(=O)c1ccc(C#CC#Cc2ccccc2N)cc1)C(=O)NO | 12.5 (≈ 33.1 µM) | > 25 | 0.5 (≈ 1.32 µM) | 8.3 (≈ 22 µM) | – | –
7 | C[C@@H](O)[C@H](NC(=O)c1ccc(C#CC#Cc2ccccc2)cc1)C(=O)NO | 0.7 (≈ 1.93 µM) | 6.3 (≈ 17.4 µM) | 0.05 (≈ 0.138 µM) | 0.7 (≈ 1.93 µM) | 0.18 | 0.55
8 | C[C@@H](O)[C@H](NC(=O)c1ccc(C#CC#Cc2cccc(N)c2)cc1)C(=O)NO | 1.3 (≈ 3.44 µM) | 6.3 (≈ 16.7 µM) | 0.06 (≈ 0.159 µM) | 1.3 (≈ 3.44 µM) | – | –
